According to ChEMBL document CHEMBL3862037 (J Med Chem, 2016):

Assays:
[1] = Induction of locomotor activity in C57BL/6J mouse assessed as increase in traveled distance every 10 mins at 3 and 10 mg/kg, ip; type: organism-based; settings: in vivo
D(2) dopamine receptor [2] = target: T1, D(2) dopamine receptor (Homo sapiens, UniProt P14416); experiment: Displacement of [3H]N-methylspiperone from human D2R expressed in HEK293 cell membranes incubated for 1 hr by radioligand binding assay
In short: (§1)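 Membranes from HEK293 cells stably expressing human D2R (20 µg protein) or D4R (30 µg protein). Buffer: EBSS with 0.2 mM sodium metabisulfite and 0.4 nM [3H]N-methylspiperone. Test compound at 11 half-log dilutions (100 µM–100 pM or 10 µM–10 pM) in 30% DMSO vehicle. Incubated 1 h at room temperature; nonspecific binding with 10 µM butaclamol.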

D(3) dopamine receptor = D(3) dopamine receptor (Homo sapiens, UniProt P35462); experiment: Displacement of [3H]N-methylspiperone from human D3R expressed in HEK293 cell membranes incubated for 1 hr by radioligand binding assay
D(4) dopamine receptor = target: T2, D(4) dopamine receptor (Homo sapiens, UniProt P21917); experiment: Displacement of [3H]N-methylspiperone from human D4R expressed in HEK293 cell membranes incubated for 1 hr by radioligand binding assay; in short: as §1
T2 sequence (P21917 whole entry): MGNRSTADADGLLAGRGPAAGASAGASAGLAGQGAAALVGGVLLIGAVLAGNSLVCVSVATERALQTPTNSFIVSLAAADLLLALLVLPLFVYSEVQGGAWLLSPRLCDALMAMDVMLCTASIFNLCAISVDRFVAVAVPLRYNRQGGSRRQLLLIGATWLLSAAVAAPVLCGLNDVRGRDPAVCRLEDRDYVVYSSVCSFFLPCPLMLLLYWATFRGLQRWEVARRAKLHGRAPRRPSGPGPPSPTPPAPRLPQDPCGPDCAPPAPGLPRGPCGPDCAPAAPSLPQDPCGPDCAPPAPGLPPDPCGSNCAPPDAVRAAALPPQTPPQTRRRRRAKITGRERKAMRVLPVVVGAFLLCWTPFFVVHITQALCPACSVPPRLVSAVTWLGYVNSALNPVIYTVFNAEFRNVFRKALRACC

D(2) dopamine receptor [3] = target: T1, D(2) dopamine receptor; experiment: Antagonist activity at DRD2 (unknown origin) expressed in HEK293T cells transfected with Galphai1-RLuc8 and gamma2-GFP10 assessed as inhibition of quinpirole-induced Gi1 activation pre-incubated with quinpirole for 10 mins before compound incubation for 10 mins by BRET assay; type: cell-based, HEK-293T
In short: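 HEK-293T cells co-transfected with Flag-tagged D2 receptor, RLuc8-fused Gαi1, GFP10-fused Gγ and untagged Gβ, using constant total plasmid DNA at various partner ratios. Cells preincubated 10 min with 1 µM quinpirole, then 10 min with test compound. Read-out: BRET as fluorescence at 535 nm after 5 µM coelenterazine 400a.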

[4] = Displacement of [3H]WIN35,428 from human DAT Y156F mutant expressed in COS7 cell membranes incubated for >90 mins by radioligand binding assay; settings: cos-7
[5] = target: T3, Sodium-dependent dopamine transporter (Homo sapiens, UniProt Q01959); experiment: Displacement of [3H]WIN35,428 from wild type human DAT expressed in COS7 cell membranes incubated for >90 mins by radioligand binding assay; parameters: species or system COS-7
[6] = target: T3, Sodium-dependent dopamine transporter; experiment: Inhibition of DAT (unknown origin) expressed in COS7 cells assessed as reduction in [3H]DA uptake incubated for 5 mins by beta-scintillation counting method; type: cell-based, COS-7
[7] = Stability in mouse liver microsomes assessed as half life at 10 uM in presence of NADPH regenerating system by LC/MS/MS method; type: ADME
In short: (§2)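 Mouse liver microsomes (0.5 mg/mL) in 100 mM potassium phosphate pH 7.4 with NADPH regenerating system. Compound at 10 µM final; testosterone as positive control. Parent compound loss followed over time by LC/MS/MS on a C18 column with formic acid/acetonitrile gradient.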

[8] = Stability in mouse liver microsomes assessed as compound remaining at 10 uM in absence of NADPH regenerating system measured after 60 mins by LC/MS/MS method; type: ADME, microsome; settings: read-out: Stability
[9] = Stability in mouse liver microsomes assessed as compound remaining at 10 uM in presence of NADPH regenerating system measured at 60 mins by LC/MS/MS method; type: ADME; settings: read-out: Stability; in short: as §2
[10] = Induction of locomotor activity in C57BL/6J mouse assessed as increase in traveled distance every 10 mins at 10 mg/kg, ip; type: organism-based; settings: in vivo
[11] = Induction of locomotor activity in C57BL/6J mouse assessed as increase in traveled distance every 10 mins at 10 to 30 mg/kg, ip; type: organism-based; settings: in vivo
[12] = Stability in mouse liver microsomes assessed as compound remaining at 10 uM in presence of NADPH regenerating system measured up to 70 mins by LC/MS/MS method; type: ADME; settings: read-out: Stability

T1 sequence (P14416 whole entry): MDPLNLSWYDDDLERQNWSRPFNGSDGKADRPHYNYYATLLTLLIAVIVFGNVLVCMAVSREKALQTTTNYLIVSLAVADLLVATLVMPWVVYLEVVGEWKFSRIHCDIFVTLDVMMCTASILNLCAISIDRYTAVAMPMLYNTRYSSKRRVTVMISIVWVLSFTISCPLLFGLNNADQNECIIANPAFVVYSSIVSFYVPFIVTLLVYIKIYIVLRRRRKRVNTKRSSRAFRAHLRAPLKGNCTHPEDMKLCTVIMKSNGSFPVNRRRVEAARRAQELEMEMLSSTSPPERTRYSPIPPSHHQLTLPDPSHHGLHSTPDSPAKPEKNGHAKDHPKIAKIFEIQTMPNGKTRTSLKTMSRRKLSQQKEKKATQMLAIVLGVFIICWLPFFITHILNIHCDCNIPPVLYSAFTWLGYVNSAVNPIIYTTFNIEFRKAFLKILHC
T3 sequence (Q01959 whole entry): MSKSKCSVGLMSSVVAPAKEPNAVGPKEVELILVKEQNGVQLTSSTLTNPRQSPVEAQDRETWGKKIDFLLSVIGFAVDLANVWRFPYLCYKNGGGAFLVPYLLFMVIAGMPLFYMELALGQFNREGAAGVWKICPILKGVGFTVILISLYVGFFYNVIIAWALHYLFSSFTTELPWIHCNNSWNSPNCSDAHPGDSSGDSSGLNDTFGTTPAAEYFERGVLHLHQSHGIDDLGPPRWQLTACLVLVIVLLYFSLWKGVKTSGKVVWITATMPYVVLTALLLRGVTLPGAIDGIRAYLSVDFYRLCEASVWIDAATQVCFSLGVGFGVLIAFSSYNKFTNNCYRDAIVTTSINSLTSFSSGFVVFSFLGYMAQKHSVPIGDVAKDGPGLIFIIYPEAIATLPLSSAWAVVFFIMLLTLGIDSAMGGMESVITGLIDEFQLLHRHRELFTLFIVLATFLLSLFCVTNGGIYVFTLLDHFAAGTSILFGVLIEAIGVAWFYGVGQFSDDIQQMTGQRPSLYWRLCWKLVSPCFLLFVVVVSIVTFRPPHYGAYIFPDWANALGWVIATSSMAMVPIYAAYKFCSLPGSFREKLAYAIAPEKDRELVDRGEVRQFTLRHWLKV
Chain of D(3) dopamine receptor (P35462 whole entry): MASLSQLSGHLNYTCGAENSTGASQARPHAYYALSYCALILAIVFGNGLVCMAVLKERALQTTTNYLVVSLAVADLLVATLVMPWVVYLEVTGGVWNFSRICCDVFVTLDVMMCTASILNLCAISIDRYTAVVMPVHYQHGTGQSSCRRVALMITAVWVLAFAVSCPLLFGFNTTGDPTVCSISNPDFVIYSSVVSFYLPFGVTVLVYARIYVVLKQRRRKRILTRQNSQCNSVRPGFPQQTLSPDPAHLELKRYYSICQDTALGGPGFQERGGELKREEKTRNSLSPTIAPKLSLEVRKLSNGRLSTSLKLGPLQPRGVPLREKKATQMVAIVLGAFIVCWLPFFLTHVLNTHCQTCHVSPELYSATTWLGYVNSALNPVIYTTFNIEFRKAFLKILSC

Row | SMILES | Activity [1] | Ki (D(2) dopamine receptor [2]) [nM] | Ki (D(3) dopamine receptor) [nM] | Ki (D(4) dopamine receptor) [nM] | IC50 (D(2) dopamine receptor [3]) [nM] | Ki [4] [nM] | Ki [5] [nM] | Ki [6] [nM] | t1/2 ([7]; microsomes, 10 µM) [h] | remaining at 1 h, 10 µM [8] [%] | remaining at 1 h, 10 µM [9] [%] | Activity [10] | Activity [11] | half-life at 10 µM ([7]; liver microsomes) [h] | remaining at 70 min, 10 µM [12] [%]
1 | COC(=O)[C@H]1[C@@H](OC(=O)c2ccccc2)C[C@@H]2CC[C@H]1N2C [COCAINE] | Dose-dependent effect |  |  |  |  |  |  |  |  |  |  |  |  |  | 
2 | [O-][S+](CCN1CCN(CC(O)Cc2ccccc2)CC1)C(c1ccc(F)cc1)c1ccc(F)cc1 (stereo not drawn) |  | 78.6 | 652 | 1750 | > 10000 | 97 | 6.5 | 12 | 0.217 | > 95 | 4 | Non-Toxic | Dose-dependent effect |  | 
3 | CC(O)CN1CCN(CCSC(c2ccc(F)cc2)c2ccc(F)cc2)CC1 (stereo not drawn) |  | 693 | 424 | 6300 | > 10000 | 267 | 101 | 200 |  | > 95 |  |  |  | 1 | 50
